Active and inactive are the calls of the source. The calls are words filed in the database; no cut-off is given here.
Legend:
[1] = molecular target: Neuronal acetylcholine receptor; alpha4/beta4 (Rattus norvegicus, UniProt P09483+P12392); experiment: Displacement of [3H]epibatidine from rat alpha4beta4 nAChR by liquid scintillation counting; format: protein-complex assay
[2] = Antagonist activity at alpha3beta4* in human SH-SY5Y cells assessed as reduction in carbamylcholine induced 86Rb+ efflux preincubated for 10 mins followed by carbamylcholine addition measured after 5 mins by Cherenkov counting; format: cell-based
Outline: (§1)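 Same 86Rb+-loaded cells and pH 7.4 efflux buffer. Cells lysed in 0.1 M NaOH/0.1% SDS and Cerenkov counted. Specific efflux = total minus nonspecific (mecamylamine-blocked); inactivation IC50 derived from inhibition of carbamylcholine response.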

[3] = molecular target: Neuronal acetylcholine receptor; alpha3/beta2 (Rattus norvegicus, UniProt P04757+P12390); experiment: Displacement of [3H]epibatidine from rat alpha3beta2 nAChR by liquid scintillation counting; format: protein-complex assay
[4] = molecular target: T1, Acetylcholine receptor; alpha1/beta1/delta/gamma (Homo sapiens, UniProt P02708+P07510+P11230+Q07001); experiment: Agonist activity at alpha1beta1gammadelta nAChR in human TE671/RD cells after 9.5 mins by 86Rb+ efflux assay; format: cell-based
Outline: (§2)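 86Rb+ efflux: cells loaded with ~350,000 cpm 86Rb+ at least 4 h (typically overnight), rinsed with efflux buffer pH 7.4 (130 mM NaCl, 5.4 mM KCl, 2 mM CaCl2, 50 mM HEPES, 5 mM glucose). Test drug alone applied 9.5 min. Efflux normalized, after nonspecific subtraction, to specific efflux of fully efficacious carbamylcholine control; nonspecific defined with carbamylcholine plus mecamylamine; EC50 derived.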

[5] = molecular target: T1, Acetylcholine receptor; alpha1/beta1/delta/gamma; experiment: Antagonist activity at alpha1beta1gammadelta nAChR in human TE671/RD cells assessed as reduction in carbamylcholine induced 86Rb+ efflux preincubated for 10 mins followed by carbamylcholine addition measured after 5 mins by Cherenkov counting; format: cell-based; outline: as §1
[6] = molecular target: Neuronal acetylcholine receptor; alpha2/beta2 (Rattus norvegicus, UniProt P12389+P12390); experiment: Displacement of [3H]epibatidine from rat alpha2beta2 nAChR by liquid scintillation counting; format: protein-complex assay
[7] = Agonist activity at alpha3beta4* nAChR in human SH-SY5Y cells after 9.5 mins by 86Rb+ efflux assay; format: cell-based; outline: as §2
[8] = molecular target: Neuronal acetylcholine receptor; alpha2/beta4 (Rattus norvegicus, UniProt P12389+P12392); experiment: Displacement of [3H]epibatidine from rat alpha2beta4 nAChR by liquid scintillation counting; format: protein-complex assay
[9] = molecular target: Neuronal acetylcholine receptor; alpha3/beta4 (Rattus norvegicus, UniProt P04757+P12392); experiment: Displacement of [3H]epibatidine from rat alpha3beta4 nAChR by liquid scintillation counting; format: protein-complex assay
[10] = molecular target: Neuronal acetylcholine receptor; alpha4/beta2 (Rattus norvegicus, UniProt P09483+P12390); experiment: Displacement of [3H]epibatidine from rat alpha4beta2 nAChR by liquid scintillation counting; format: protein-complex assay
[11] = Displacement of [3H]epibatidine from rat forebrain alpha4beta2* nAChR by liquid scintillation counting
[12] = molecular target: T2, Neuronal acetylcholine receptor; alpha4/beta2 (Homo sapiens, UniProt P17787+P43681); experiment: Agonist activity at human alpha4beta2 nAChR expressed in human SH-EP1 cells after 9.5 mins by 86Rb+ efflux assay; format: cell-based
[13] = molecular target: T2, Neuronal acetylcholine receptor; alpha4/beta2; experiment: Antagonist activity at human alpha4beta2 expressed in human SH-EP1 cells assessed as reduction in carbamylcholine induced 86Rb+ efflux preincubated for 10 mins followed by carbamylcholine addition measured after 5 mins by Cherenkov counting; format: cell-based; outline: as §1
[14] = molecular target: T2, Neuronal acetylcholine receptor; alpha4/beta2; experiment: Agonist activity at human (alpha4beta2 )2alpha4 expressed in human SH-EP1 cells after 9.5 mins by 86Rb+ efflux assay relative to carbamylcholine; format: cell-based
[15] = molecular target: T2, Neuronal acetylcholine receptor; alpha4/beta2; experiment: Agonist activity at human (alpha4beta2 )2beta2 expressed in human SH-EP1 cells after 9.5 mins by 86Rb+ efflux assay relative to carbamylcholine; format: cell-based
[16] = Antidepressant activity in C57BL6 mouse at 5 mg/kg, ip administered 15 mins prior to testing by SmartCube automated system based method; format: functional, organism-based
Outline: (§3)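 Male C57 BL6 mice, group-housed 4 per cage, 22 °C, 12 h light-dark. Compound dissolved in water, given i.p. at 10 mL/kg, 15 min before automated SmartCube session; behaviour captured by digital video and classified by computer algorithms into a behavioural signature.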

[17] = Antidepressant activity in po dosed BALB/cJ mouse assessed as decrease in immobility time administered 30 mins and measured over 6 mins by classical Porsolt's forced swim test; format: functional, organism-based
Outline: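 Male BALB/cJ mice, 8–10 weeks, dosed po in water (10 mL/kg) at 1 and 10 mg/kg; water vehicle, sertraline 20 mg/kg ip as positive control. 30 min later placed in 1 L beaker with 12 cm of 23 °C water; immobility recorded over 6-min trial, total time analysed by ANOVA.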

[18] = molecular target: alpha3beta4 nAChR (neuronal acetylcholine receptor alpha3/beta4) (Rattus norvegicus, UniProt P04757+P12392); experiment: Displacement of [3H]epibatidine from rat alpha3beta4 nAChR at 10 uM by liquid scintillation counting; conditions: probe [3H]epibatidine
[19] = Antidepressant activity in C57BL6 mouse at 10 mg/kg, ip administered 15 mins prior to testing by SmartCube automated system based method; format: functional, organism-based; outline: as §3

Sequence of Neuronal acetylcholine receptor; alpha4/beta4 (P09483 whole entry): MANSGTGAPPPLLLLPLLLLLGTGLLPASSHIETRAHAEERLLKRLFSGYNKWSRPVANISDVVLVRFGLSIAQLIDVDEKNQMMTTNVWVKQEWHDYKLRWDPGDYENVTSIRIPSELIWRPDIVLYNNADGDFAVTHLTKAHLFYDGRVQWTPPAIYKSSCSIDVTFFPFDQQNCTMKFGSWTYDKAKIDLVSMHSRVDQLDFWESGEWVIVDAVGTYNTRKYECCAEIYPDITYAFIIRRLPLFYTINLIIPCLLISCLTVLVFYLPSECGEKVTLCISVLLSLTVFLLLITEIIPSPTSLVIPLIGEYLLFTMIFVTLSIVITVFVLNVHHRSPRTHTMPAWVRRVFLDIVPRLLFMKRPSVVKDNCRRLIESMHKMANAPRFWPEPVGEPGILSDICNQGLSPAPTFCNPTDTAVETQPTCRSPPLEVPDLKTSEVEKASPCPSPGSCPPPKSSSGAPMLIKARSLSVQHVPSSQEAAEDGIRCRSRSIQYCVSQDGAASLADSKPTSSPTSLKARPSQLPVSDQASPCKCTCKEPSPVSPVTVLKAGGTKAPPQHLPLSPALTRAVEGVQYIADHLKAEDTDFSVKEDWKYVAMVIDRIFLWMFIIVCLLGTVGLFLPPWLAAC
Sequence of Neuronal acetylcholine receptor; alpha4/beta4 (P12392 whole entry): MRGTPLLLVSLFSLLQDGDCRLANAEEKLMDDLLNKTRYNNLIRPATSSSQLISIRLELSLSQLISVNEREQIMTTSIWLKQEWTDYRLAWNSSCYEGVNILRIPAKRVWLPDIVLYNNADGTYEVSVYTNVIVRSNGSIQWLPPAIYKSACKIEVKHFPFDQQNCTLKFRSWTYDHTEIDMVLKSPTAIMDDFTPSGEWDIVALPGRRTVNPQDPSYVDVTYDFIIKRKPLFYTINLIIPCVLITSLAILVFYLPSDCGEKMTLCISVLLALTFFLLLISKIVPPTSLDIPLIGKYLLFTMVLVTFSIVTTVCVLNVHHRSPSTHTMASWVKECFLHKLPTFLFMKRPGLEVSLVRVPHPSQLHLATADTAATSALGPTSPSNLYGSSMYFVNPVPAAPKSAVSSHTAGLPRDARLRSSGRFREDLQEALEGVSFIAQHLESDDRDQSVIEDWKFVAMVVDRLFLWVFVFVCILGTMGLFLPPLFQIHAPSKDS
Sequence of Neuronal acetylcholine receptor; alpha4/beta2 (Rattus norvegicus, UniProt P09483+P12390) (P09483 whole entry): as the sequence (P09483 whole entry) above
Sequence of Neuronal acetylcholine receptor; alpha4/beta2 (Rattus norvegicus, UniProt P09483+P12390) (P12390 whole entry): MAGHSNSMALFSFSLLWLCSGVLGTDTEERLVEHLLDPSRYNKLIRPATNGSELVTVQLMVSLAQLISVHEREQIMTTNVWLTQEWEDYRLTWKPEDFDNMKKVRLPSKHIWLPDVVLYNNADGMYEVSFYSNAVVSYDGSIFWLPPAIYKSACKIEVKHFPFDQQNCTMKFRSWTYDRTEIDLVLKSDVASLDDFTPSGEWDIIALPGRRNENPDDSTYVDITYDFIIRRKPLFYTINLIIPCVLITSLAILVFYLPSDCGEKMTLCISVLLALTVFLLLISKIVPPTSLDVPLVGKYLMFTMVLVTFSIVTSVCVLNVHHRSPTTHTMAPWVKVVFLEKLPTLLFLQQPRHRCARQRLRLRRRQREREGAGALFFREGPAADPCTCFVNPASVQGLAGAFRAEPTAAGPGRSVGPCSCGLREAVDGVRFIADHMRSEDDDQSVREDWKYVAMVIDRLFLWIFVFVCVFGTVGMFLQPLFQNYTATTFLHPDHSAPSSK
Sequence of Neuronal acetylcholine receptor; alpha3/beta4 (P04757 whole entry): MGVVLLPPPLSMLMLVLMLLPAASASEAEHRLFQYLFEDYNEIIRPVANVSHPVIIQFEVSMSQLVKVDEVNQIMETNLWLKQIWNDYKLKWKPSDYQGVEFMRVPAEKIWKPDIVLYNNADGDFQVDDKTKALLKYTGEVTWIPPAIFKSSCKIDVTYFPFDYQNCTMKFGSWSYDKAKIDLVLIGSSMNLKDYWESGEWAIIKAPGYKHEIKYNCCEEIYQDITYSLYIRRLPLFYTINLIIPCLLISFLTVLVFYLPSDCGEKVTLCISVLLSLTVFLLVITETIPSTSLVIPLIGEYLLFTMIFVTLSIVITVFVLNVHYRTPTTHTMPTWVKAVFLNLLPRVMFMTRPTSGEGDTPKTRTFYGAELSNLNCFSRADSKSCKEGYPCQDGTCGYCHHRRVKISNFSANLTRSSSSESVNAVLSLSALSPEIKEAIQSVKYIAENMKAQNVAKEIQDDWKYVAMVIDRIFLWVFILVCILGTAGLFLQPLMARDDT
Sequence of Neuronal acetylcholine receptor; alpha3/beta4 (P12392 whole entry): as the sequence (P12392 whole entry) above
Sequence of Neuronal acetylcholine receptor; alpha3/beta2 (P04757 whole entry): as the sequence (P04757 whole entry) above
Sequence of Neuronal acetylcholine receptor; alpha3/beta2 (P12390 whole entry): as the sequence (P12390 whole entry) above

Row | SMILES | Ki [1] [nM] | IC50 [2] [nM] | Ki [3] [nM] | EC50 [4] [nM] | IC50 [5] [nM] | Ki [6] [nM] | EC50 [7] [nM] | Ki [8] [nM] | Ki [9] [nM] | Ki [10] [nM] | Ki [11] [nM] | EC50 [12] [nM] | IC50 [13] [nM] | Efficacy [14] [%] | Efficacy [15] [%] | Efficacy [13] [%] | further results
1 | COCC[C@@H]1C[C@H]1c1cncc(N2C[C@@H]3C[C@H]2CN3)c1 | 8450 | > 10000 | 617 | > 10000 | > 10000 | 43.1 | > 10000 | – | – | – | – | – | – | – | – | – | –
2 | COCC[C@H]1C[C@@H]1c1cncc(N2C[C@@H]3C[C@H]2CN3)c1 | 1340 | > 10000 | 141 | > 10000 | > 10000 | 3.1 | > 10000 | 4810 | – | – | – | – | – | – | – | – | –
3 | c1cncc(N2CCCNCC2)c1 | 71.6 | – | 5.1 | – | – | 1.1 | – | 62 | 366 | 3.4 | 3.3 | – | – | – | – | – | –
4 | COCC[C@H]1C[C@@H]1c1cncc(N2CCCN(C)CC2)c1 | 4810 | > 10000 | 681 | > 10000 | > 10000 | 18.1 | > 10000 | – | – | 25.4 | 33.8 | > 1000 | > 1000 | – | – | – | pEC50 ([12]; sh-ep1): < 6; pIC50 ([13]; sh-ep1): < 6
5 | COCC[C@H]1C[C@@H]1c1cncc(N2CCCNCC2)c1 | 151 | > 10000 | 17 | > 10000 | > 10000 | 0.3 | > 10000 | 460 | > 10000 | 0.7 | 2.7 | 15.9 | 16 | -9.3 | 81 | 74 | Activity [16]: Active; Activity [17]: Dose-dependent effect
6 | CN1CCCN(c2cncc(-c3cc(CCO)no3)c2)CC1 | 4940 | > 10000 | 1040 | > 10000 | > 10000 | 46.3 | > 10000 | > 10000 | – | – | – | – | – | – | – | – | inhibition at 10 µM [18]: < 50%
7 | COCC[C@@H]1C[C@H]1c1cncc(N2CCCNCC2)c1 | 168 | > 10000 | 15.8 | > 10000 | > 10000 | 0.3 | > 10000 | 256 | > 10000 | 0.5 | 2.7 | 17.1 | 15.7 | -5.6 | 63 | 79 | Activity [19]: Active
8 | OCCc1cc(-c2cncc(N3CCCNCC3)c2)on1 | 67.6 | > 10000 | 42 | > 10000 | > 10000 | 0.8 | > 10000 | 331 | 8100 | 0.8 | 3.5 | 30.9 | 50.8 | -5 | 58 | 68 | Activity [19]: Active
9 | c1cncc(N2CC3CC2CN3)c1 (stereo not drawn) | 7.7 | – | 3.1 | – | – | 0.3 | – | 15.2 | 64.6 | 1 | 0.8 | – | – | – | – | – | –

Source: ChEMBL document CHEMBL3877245 (Eur J Med Chem, 2016)
